According to ChEMBL document CHEMBL4431329, “Peripherally Selective Cannabinoid 1 Receptor (CB1R) Agonists for the Treatment of Neuropathic Pain” (J Med Chem, 2016):
Activity calls are given as the source filed them.

Assays:
Cannabinoid receptor 1 [1] = target: T1, Cannabinoid receptor 1 (Homo sapiens, UniProt P21554); assay: Displacement of [3H]-CP55940 from human CB1 receptor
Method in brief: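 Radioligand displacement used [3H]-CP55940 as tracer in heterologous competition binding. Unlabeled reference ligands defined nonspecific binding. Ki was calculated by Cheng–Prusoff.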

Rattus norvegicus [2] = assay: Analgesic activity in naive Sprague-Dawley rat assessed as increase in tail flick latency at 0.3 mg/kg, ip up to 48 hrs by tail-flick assay; format: functional, organism-based
Method in brief: (§1)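 Naïve male Sprague–Dawley rats were dosed ip (DMSO/Cremophor EL/saline) or by gavage (DMSO in 20% condensed milk). Radiant heat was aimed 3 cm from the tail tip and latency timed by photocell. Baseline was set to ~5–7 s with a 25 s cutoff. Testing ran 1 h pre-dose and up to 48 h after. Peak effect was taken minus vehicle; n = 6–8; blinded.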

Cannabinoid receptor 1 [3] = target: T1, Cannabinoid receptor 1; assay: Agonist activity at human CB1R expressed in CHO cells by Ca2+ flux assay; format: functional, cell-based
Method in brief: (§2)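 CHO cells stably co-expressing human CB1 or CB2 with Gαq16 were seeded at 40000/well and grown 24 h at 37 °C. They were loaded 1 h at 37 °C with Fluo-4 AM (2 μM final) in HBSS/20 mM HEPES/1% BSA/probenecid. Agonist was added after ~17 s baseline, and fluorescence (ex 488/em 525) was read each 1 s for 60 s. Runs were done 3–6 times; mean ± SEM.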

Rattus norvegicus [4] = assay: Analgesic activity in naive Sprague-Dawley rat assessed as tail flick latency at 0.1 to 10 mg/kg administered through oral gavage up to 48 hrs by tail-flick assay; format: functional, organism-based; method in brief: as §1
[5] = Toxicity in naive Sprague-Dawley rat assessed as hypothermia at 0.1 to 10 mg/kg administered through oral gavage after 2 to 48 hrs by core temperature test; format: organism-based; conditions: in vivo
Method in brief: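 Naïve rats were acclimated to a restrainer (two 5-min sessions 20 min apart). Core temperature was taken before and 2, 6, 24 and 48 h after ip (DMSO/Cremophor EL/saline) or oral gavage (DMSO in 20% condensed milk) dosing. Dose-response points are mean peak effect minus vehicle; n = 6–8 rats; blinded.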

Cannabinoid receptor 2 = Cannabinoid receptor 2 (Homo sapiens, UniProt P34972); assay: Agonist activity at human CB2R expressed in CHO cells by Ca2+ flux assay; format: functional, cell-based; method in brief: as §2
Cannabinoid receptor 2, sequence (P34972 whole entry): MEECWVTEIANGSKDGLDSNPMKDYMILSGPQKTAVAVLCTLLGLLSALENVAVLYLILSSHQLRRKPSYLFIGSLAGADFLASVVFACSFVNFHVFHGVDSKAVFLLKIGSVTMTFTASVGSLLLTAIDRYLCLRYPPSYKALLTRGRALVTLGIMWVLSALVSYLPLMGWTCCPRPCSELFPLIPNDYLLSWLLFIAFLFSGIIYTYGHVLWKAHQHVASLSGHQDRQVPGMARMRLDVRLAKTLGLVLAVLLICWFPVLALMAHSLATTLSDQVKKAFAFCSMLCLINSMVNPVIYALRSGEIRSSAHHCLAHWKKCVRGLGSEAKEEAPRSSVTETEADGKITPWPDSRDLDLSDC

[6] = Toxicity in naive Sprague-Dawley rat assessed as motor incoordination at 0.1 to 10 mg/kg administered through oral gavage after 2 to 48 hrs by rotarod test; format: organism-based; conditions: in vivo
Method in brief: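 Rats were trained 72 h earlier (3 sessions, 24 h apart) to stay ≥180 s on an accelerating rotarod (4–40 rev over 5 min). Time on rod was recorded to a 3 min cutoff, 1 h pre-dose and 2, 6, 24 and 48 h after ip or oral gavage dosing. Values are peak effect minus vehicle; n = 6–8; blinded.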

[7] = Toxicity in naive Sprague-Dawley rat assessed as immobility at 0.1 to 10 mg/kg administered through oral gavage after 2 to 48 hrs by catalepsy ring test; format: organism-based; conditions: in vivo
Method in brief: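 In the ring immobility test, forepaws were placed on a 12 cm horizontal ring with hindpaws just touching the bench. Time to move off was recorded, 100 s cutoff. Testing was pre-dose and 2, 6, 24 and 48 h after ip or oral gavage dosing. Values are peak effect minus vehicle; n = 6–8; blinded.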

Rattus norvegicus [8] = assay: Antiallodynic activity in SNE-induced mechanical allodynia naive Sprague-Dawley rat model assessed as reversible […] in hindpaw ipsilateral withdrawal threshold at 0.3 mg/kg, ip preincubated for 3 hrs followed by SNE addition; format: functional, organism-based
Method in brief: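 Male Sprague–Dawley rats received unilateral sciatic nerve entrapment. Testing began 8 days post-surgery at 3-day intervals, dosed ip in DMSO/Cremophor EL/saline. Hindpaw withdrawal threshold (g) was read with a digital von Frey meter, 4 readings per paw at 30 s spacing, averaged. Reads were taken 1 h before and 3, 6, 24 and 48 h after dosing; n = 8; blinded; one-way RM ANOVA.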

[9] = Metabolic stability in Sprague-Dawley rat liver S9 fraction assessed as compound remaining at 10 uM measured at 1 hr by LC/MS analysis; format: ADME, subcellular; conditions: s9, 1 h
Method in brief: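 Compound (10 μM final, from 1 mM ethanol stock) was incubated at 37 °C in male Sprague–Dawley rat liver S9 (1 mg protein/mL). The mix held an NADPH-regenerating system (1 mM NADP, 5 mM glucose 6-phosphate, 1 U/mL G6PDH) in 50 mM KPO4 pH 7.4 with 3 mM MgCl2, preincubated 5 min. Samples at 0–120 min were methanol-extracted and analysed by LC/MS.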

[10] = Efflux ratio of permeability in MDCK cells expressing mdr1 at 10 uM by mass spectroscopic analysis; format: ADME, cell-based, Canis lupus familiaris; conditions: dog
Method in brief: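 MDCK-mdr1 monolayers were grown 4 days on Transwell filters in DMEM/F12 with 10% FBS. Compound (10 μM) was added apically in HBSS with 25 mM D-glucose, HEPES pH 7.4, and incubated 1 h at 37 °C. Apical and basal samples were quantified by LC-MS/MS (MRM). Values are the average of 2–3 measurements.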

[11] = Metabolic stability in Sprague-Dawley rat plasma assessed as compound remaining at 10 uM measured at 1 hr by LC/MS analysis; format: ADME, cell-free
Method in brief: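 Compound (10 μM final, from 1 mM ethanol stock) was incubated in male Sprague–Dawley rat plasma at 37 °C. Aliquots taken at 0, 30 and 60 min were extracted with 3 volumes methanol and centrifuged. Supernatants were analysed by LC/MS.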

T1 sequence (P21554 whole entry): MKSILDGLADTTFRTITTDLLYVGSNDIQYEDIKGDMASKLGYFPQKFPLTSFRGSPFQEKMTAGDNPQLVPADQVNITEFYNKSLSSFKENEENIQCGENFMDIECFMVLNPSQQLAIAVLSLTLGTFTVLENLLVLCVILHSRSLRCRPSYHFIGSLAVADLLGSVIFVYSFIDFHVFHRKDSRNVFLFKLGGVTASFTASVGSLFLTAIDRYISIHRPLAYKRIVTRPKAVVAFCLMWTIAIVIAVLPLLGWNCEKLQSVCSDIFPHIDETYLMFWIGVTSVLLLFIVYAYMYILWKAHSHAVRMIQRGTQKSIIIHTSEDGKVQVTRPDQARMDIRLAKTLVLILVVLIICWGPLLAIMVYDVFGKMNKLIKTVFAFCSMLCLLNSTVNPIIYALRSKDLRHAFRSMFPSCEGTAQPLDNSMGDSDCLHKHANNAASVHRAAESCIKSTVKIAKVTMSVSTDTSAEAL

Row | SMILES | Ki (Cannabinoid receptor 1 [1]) [nM] | EC50 (Cannabinoid receptor 1 [3]) [nM] | Emax (Cannabinoid receptor 1 [3]) [%] | Stability [9] [%] | Stability [11] [%] | further results
1 | C[N+]1(CCn2cc(C(=O)c3cccc4ccccc34)c3ccccc32)CCOCC1 | > 10000 |  |  |  |  | 
2 | CCCCCCC1=C/C(=C\c2cccc3ccccc23)c2ccccc21 | 436 |  |  |  |  | 
3 | CCc1ccc(/C=C2\C=C(CCN3CCOCC3)c3ccccc32)c2ccccc12 |  | 141 | 121 |  |  | Activity (Rattus norvegicus [2]): Active; Activity (Rattus norvegicus [4]): Active; Activity [5]: Non-Toxic; EC50 (Cannabinoid receptor 2): 163 nM; Emax (Cannabinoid receptor 2): 59%; Activity [6]: Non-Toxic; Activity [7]: Non-Toxic
4 | C1=C(CCN2CCOCC2)c2ccccc2/C1=C/c1ccco1 | > 10000 |  |  |  |  | 
5 | C1=C(CCN2CCOCC2)c2ccccc2/C1=C/c1cccc2ccccc12 |  | 257 | 103 | 22.5 | 98.5 | Activity (Rattus norvegicus [8]): Active; Ratio [10]: 0.001; EC50 (Cannabinoid receptor 2): 138 nM; Emax (Cannabinoid receptor 2): 27%
6 | CCCCCn1cc(C(=O)c2cccc3ccccc23)c2cccc(F)c21 |  | 104 | 79 | 50 | 97 | 
7 | CCCCCn1cc(C(=O)c2cccc3ccccc23)c2ccc(F)cc21 |  |  |  | 30 | 80 | 
8 | O=C(O)CCCCn1cc(C(=O)c2cccc3ccccc23)c2ccccc21 | > 10000 |  |  |  |  | 
9 | CCCCCn1cc(C(=O)c2ccc(C(=O)O)c3ccccc23)c2ccccc21 | > 10000 |  |  |  |  | 
